Measurements published in ChEMBL document CHEMBL3763019, “Discovery of benzenesulfonamide derivatives as potent PI3K/mTOR dual inhibitors with in vivo efficacies against hepatocellular carcinoma” (Bioorg Med Chem, 2016).

Assays:
A549 = experiment: Antiproliferative activity against human A549 cells incubated for 48 hrs by sulforhodamine B assay; assay type: functional; details: A549, 48 h
Procedure, shortened: (§1)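 Run externally by the US National Cancer Institute as part of its 60 human cancer cell line cytotoxicity screen (NCI-60).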

K562 = experiment: Antiproliferative activity against human K562 cells incubated for 48 hrs by sulforhodamine B assay; assay type: functional; details: K562, 48 h; procedure, shortened: as §1
[1] = Antiproliferative activity against human HCT15 cells incubated for 48 hrs by sulforhodamine B assay; assay type: functional; details: HCT-15, 48 h; procedure, shortened: as §1
SK-MEL-2 = experiment: Antiproliferative activity against human SK-MEL-2 cells incubated for 48 hrs by sulforhodamine B assay; assay type: functional; details: SK-MEL-2, 48 h; procedure, shortened: as §1
[2] = Antiproliferative activity against human SF295 cells incubated for 48 hrs by sulforhodamine B assay; assay type: functional; details: SF-295, 48 h; procedure, shortened: as §1
[3] = target: T1, Phosphatidylinositol 4,5-bisphosphate 3-kinase catalytic subunit delta isoform (Homo sapiens) (UniProt O00329); experiment: Inhibition of PI3K-delta (unknown origin) using PIP2 as substrate at 10 nM incubated for 1 hr by Kinase-Glo luminescent kinase assay
T1 sequence (whole entry): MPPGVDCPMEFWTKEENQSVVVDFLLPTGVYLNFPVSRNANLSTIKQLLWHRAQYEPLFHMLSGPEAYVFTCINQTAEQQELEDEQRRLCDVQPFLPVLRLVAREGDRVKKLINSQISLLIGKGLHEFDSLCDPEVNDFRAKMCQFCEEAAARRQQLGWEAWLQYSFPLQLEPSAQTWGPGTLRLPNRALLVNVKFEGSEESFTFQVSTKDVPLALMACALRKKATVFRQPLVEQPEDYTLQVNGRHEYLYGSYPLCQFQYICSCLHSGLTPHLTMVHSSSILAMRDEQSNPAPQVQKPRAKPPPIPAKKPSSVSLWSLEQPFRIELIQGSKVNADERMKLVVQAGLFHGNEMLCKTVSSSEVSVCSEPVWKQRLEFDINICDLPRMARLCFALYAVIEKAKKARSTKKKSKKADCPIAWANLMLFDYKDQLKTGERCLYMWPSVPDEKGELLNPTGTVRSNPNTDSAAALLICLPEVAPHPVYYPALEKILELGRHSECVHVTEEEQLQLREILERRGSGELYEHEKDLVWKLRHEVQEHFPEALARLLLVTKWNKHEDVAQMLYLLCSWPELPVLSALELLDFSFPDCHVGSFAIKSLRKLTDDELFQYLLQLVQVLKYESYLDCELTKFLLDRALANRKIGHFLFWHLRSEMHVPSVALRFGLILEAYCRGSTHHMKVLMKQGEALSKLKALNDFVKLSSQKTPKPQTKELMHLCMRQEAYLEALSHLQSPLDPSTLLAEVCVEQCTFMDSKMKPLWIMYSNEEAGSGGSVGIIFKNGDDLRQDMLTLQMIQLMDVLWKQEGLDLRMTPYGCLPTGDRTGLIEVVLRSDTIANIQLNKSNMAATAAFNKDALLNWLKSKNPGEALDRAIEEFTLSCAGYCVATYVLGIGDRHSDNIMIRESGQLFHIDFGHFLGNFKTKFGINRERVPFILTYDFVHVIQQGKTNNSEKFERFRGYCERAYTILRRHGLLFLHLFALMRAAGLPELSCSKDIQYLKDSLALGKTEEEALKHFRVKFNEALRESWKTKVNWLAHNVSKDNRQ
Procedure, shortened: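 Final PIP2 was 50 µM and ATP 25 µM; PI3Kδ was 1.65 nM. Reactions ran 1 h at room temperature, then Kinase-Glo was added for 15 min before reading luminescence. Percent inhibition was derived from RLU. Dose-response used ten 3-fold dilutions (top 100 or 500 nM) in duplicate.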

NCI-H226 = experiment: Antiproliferative activity against human NCI-H226 cells incubated for 48 hrs by sulforhodamine B assay; assay type: functional; details: NCI-H226, 48 h; procedure, shortened: as §1
[4] = Antiproliferative activity against human NCI-ADR-RES cells incubated for 48 hrs by sulforhodamine B assay; assay type: functional; procedure, shortened: as §1
[5] = Antiproliferative activity against human OVCAR3 cells incubated for 48 hrs by sulforhodamine B assay; assay type: functional; details: OVCAR-3, 48 h; procedure, shortened: as §1
MDA-MB-435 = experiment: Antiproliferative activity against human MDA-MB-435 cells incubated for 48 hrs by sulforhodamine B assay; assay type: functional; details: MDA-MB-435, 48 h; procedure, shortened: as §1
[6] = Antiproliferative activity against human SNB75 cells incubated for 48 hrs by sulforhodamine B assay; assay type: functional; details: SNB-75, 48 h; procedure, shortened: as §1
MDA-MB-468 = experiment: Antiproliferative activity against human MDA-MB-468 cells incubated for 48 hrs by sulforhodamine B assay; assay type: functional; details: MDA-MB-468, 48 h; procedure, shortened: as §1
[7] = target: Phosphatidylinositol 4,5-bisphosphate 3-kinase catalytic subunit gamma isoform (Homo sapiens, UniProt P48736); experiment: Inhibition of PI3K-gamma (unknown origin) at 10 nM after 40 mins by ADP-Glo luminescent kinase assay
Procedure, shortened: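 Final enzyme was PI3Kβ 4.8 nM and PI3Kγ 7.6 nM. ADP-Glo reagent stopped the reaction (40 min), then detection reagent was added (60 min) and luminescence read. Percent inhibition was derived from RLU.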

[8] = Antiproliferative activity against human UACC62 cells incubated for 48 hrs by sulforhodamine B assay; assay type: functional; details: UACC-62, 48 h
SK-MEL-28 = experiment: Antiproliferative activity against human SK-MEL-28 cells incubated for 48 hrs by sulforhodamine B assay; assay type: functional; details: SK-MEL-28, 48 h; procedure, shortened: as §1
[9] = Antiproliferative activity against human SKOV3 cells incubated for 48 hrs by sulforhodamine B assay; assay type: functional; details: SK-OV-3, 48 h; procedure, shortened: as §1
NCI-H23 = experiment: Antiproliferative activity against human NCI-H23 cells incubated for 48 hrs by sulforhodamine B assay; assay type: functional; details: NCI-H23, 48 h; procedure, shortened: as §1
[10] = Antiproliferative activity against human HCT116 cells incubated for 48 hrs by sulforhodamine B assay; assay type: functional; details: HCT-116, 48 h; procedure, shortened: as §1
EKVX = experiment: Antiproliferative activity against human EKVX cells incubated for 48 hrs by sulforhodamine B assay; assay type: functional
[11] = read-out: pLC50 (the source's name) (converted)

Sequence of Phosphatidylinositol 4,5-bisphosphate 3-kinase catalytic subunit gamma isoform (P48736 whole entry, looked up, canonical isoform): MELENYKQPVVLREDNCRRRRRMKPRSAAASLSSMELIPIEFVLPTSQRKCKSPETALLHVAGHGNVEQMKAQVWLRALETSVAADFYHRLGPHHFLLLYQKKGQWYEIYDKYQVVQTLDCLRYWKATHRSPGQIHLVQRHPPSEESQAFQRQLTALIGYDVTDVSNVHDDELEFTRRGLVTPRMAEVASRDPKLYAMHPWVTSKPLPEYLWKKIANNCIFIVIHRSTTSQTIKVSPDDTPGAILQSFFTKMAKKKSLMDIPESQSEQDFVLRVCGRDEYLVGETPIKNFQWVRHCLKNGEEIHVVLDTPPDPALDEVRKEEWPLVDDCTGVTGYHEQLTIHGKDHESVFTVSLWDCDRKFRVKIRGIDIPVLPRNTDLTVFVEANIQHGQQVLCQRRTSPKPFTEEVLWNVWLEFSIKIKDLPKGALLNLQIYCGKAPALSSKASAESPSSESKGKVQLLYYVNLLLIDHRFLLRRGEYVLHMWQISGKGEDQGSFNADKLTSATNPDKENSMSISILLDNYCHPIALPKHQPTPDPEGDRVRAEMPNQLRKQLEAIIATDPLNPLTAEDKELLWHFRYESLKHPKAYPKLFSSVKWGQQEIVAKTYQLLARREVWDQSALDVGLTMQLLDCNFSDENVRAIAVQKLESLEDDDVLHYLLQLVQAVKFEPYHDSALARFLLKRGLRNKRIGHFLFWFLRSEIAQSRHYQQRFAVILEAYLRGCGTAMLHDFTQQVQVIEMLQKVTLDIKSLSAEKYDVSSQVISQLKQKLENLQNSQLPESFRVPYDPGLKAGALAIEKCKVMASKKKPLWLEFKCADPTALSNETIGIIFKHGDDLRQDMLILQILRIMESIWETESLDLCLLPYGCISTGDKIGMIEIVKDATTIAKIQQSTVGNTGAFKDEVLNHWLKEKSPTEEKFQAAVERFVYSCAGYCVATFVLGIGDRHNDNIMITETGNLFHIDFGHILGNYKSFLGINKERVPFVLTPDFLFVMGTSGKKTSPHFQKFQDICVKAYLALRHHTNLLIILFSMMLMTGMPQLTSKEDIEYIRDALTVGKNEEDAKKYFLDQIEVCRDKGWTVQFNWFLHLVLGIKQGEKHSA

Compound: COc1ncc(-c2ccc3nccc(C#CCN4CCN(S(C)(=O)=O)CC4)c3c2)cc1NS(=O)(=O)c1ccc(F)cc1F
- GI50 (A549): 72.4 nM
- CC50 (A549; [11]): 44700 nM
- TGI (A549; read-out: pTGI (converted)): 5500 nM
- GI50 (K562): 646 nM
- CC50 (K562; [11]): > 100000 nM
- TGI (K562; read-out: pTGI (converted)): 17000 nM
- GI50 [1]: 55 nM
- CC50 [1, 11]: 6610 nM
- TGI ([1]; read-out: pTGI (converted)): 1350 nM
- GI50 (SK-MEL-2): 110 nM
- CC50 (SK-MEL-2; [11]): 26300 nM
- TGI (SK-MEL-2; read-out: pTGI (converted)): 871 nM
- GI50 [2]: 74.1 nM
- CC50 [2, 11]: 29500 nM
- TGI ([2]; read-out: pTGI (converted)): 1000 nM
- inhibition [3]: 25.8%
- GI50 (NCI-H226): 245 nM
- CC50 (NCI-H226; [11]): 7240 nM
- TGI (NCI-H226; read-out: pTGI (converted)): 1820 nM
- GI50 [4]: 355 nM
- CC50 [4, 11]: 79400 nM
- TGI ([4]; read-out: pTGI (converted)): 12000 nM
- GI50 [5]: 51.3 nM
- CC50 [5, 11]: 6610 nM
- TGI ([5]; read-out: pTGI (converted)): 1100 nM
- GI50 (MDA-MB-435): 75.9 nM
- CC50 (MDA-MB-435; [11]): 6610 nM
- TGI (MDA-MB-435; read-out: pTGI (converted)): 1070 nM
- GI50 [6]: 10.7 nM
- CC50 [6, 11]: 28800 nM
- TGI ([6]; read-out: pTGI (converted)): 151 nM
- GI50 (MDA-MB-468): 17 nM
- CC50 (MDA-MB-468; [11]): 1380 nM
- TGI (MDA-MB-468; read-out: pTGI (converted)): 85.1 nM
- inhibition [7]: 95%
- GI50 [8]: 33.1 nM
- CC50 [8, 11]: 3240 nM
- TGI ([8]; read-out: pTGI (converted)): 282 nM
- GI50 (SK-MEL-28): 34.7 nM
- CC50 (SK-MEL-28; [11]): 5250 nM
- TGI (SK-MEL-28; read-out: pTGI (converted)): 1050 nM
- GI50 [9]: 17.4 nM
- CC50 [9, 11]: 33900 nM
- TGI ([9]; read-out: pTGI (converted)): 229 nM
- GI50 (NCI-H23): 295 nM
- CC50 (NCI-H23; [11]): 20000 nM
- TGI (NCI-H23; read-out: pTGI (converted)): 2690 nM
- GI50 [10]: 138 nM
- CC50 [10, 11]: 5750 nM
- TGI ([10]; read-out: pTGI (converted)): 1660 nM
- GI50 (EKVX): 25.7 nM
- CC50 (EKVX; [11]): 42700 nM
